Test results reported in ChEMBL document CHEMBL1132952, “2D QSAR modeling and preliminary database searching for dopamine transporter inhibitors using genetic algorithm variable selection of Molconn Z descriptors” (J Med Chem, 2000).

What was measured:
[1] = target: Sodium-dependent dopamine transporter (Rattus norvegicus, UniProt P23977)
[2] = target: Sodium-dependent dopamine transporter (Rattus norvegicus) (UniProt P23977); experiment: Binding affinity to Dopamine transporter (DAT) using [3H]WIN-35428 at 1 uM
Procedure, shortened: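 Rat striatal membranes (male Sprague-Dawley, 200-225 g) in modified Krebs-HEPES buffer, pH 7.4. Each tube held 2.5 mg tissue (original wet weight) and 1.5 nM [3H]WIN 35,428. Membranes were preincubated 5 min with or without 1 μM test compound, in triplicate, then incubated 60 min on ice. Nonspecific binding was taken with 0.1 mM cocaine·HCl. Filtration through BSA-presoaked GF/B filters, scintillation counting.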

Sodium-dependent dopamine transporter, sequence (P23977 whole entry): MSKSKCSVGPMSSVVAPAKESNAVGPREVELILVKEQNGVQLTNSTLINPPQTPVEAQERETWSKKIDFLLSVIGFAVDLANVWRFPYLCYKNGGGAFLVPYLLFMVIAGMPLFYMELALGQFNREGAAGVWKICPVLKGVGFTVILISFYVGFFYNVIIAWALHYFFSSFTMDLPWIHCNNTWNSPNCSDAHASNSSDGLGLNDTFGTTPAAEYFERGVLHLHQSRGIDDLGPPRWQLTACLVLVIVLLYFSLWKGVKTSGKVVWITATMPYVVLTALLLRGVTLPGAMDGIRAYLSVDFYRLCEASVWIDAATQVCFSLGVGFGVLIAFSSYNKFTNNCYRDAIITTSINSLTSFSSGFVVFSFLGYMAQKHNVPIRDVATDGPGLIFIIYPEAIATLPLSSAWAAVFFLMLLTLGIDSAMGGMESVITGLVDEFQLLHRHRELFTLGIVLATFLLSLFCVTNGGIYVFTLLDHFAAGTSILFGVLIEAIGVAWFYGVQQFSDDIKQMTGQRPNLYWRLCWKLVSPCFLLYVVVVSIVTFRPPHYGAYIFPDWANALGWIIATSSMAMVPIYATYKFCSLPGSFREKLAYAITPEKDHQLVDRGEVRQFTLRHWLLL
Sodium-dependent dopamine transporter (Rattus norvegicus), sequence (P23977 whole entry): as above

Structure (SMILES)	Ki [1] [nM]	Specific binding [2] [%]
COC(=O)CC[C@@H]1C2CCC(C[C@@H]1c1ccccc1)N2C (stereo not given in full)	22.9	–
CCCCN(CCCC)CCC(=O)c1cc(-c2ccccc2)oc1-c1ccccc1	–	93.4
COC(=O)/C=C/[C@@H]1C2CCC(C[C@@H]1c1ccccc1)N2C (stereo not given in full)	21.9	–
CC(NC(C)(C)C)C(=O)c1cccc(Cl)c1 (stereo not given) [BUPROPION]	372	–
COC(=O)C1C2CC[C@H](C[C@@H]1c1ccc(Cl)cc1)N2C (stereo not given in full)	2	–
CC(CN1CCCC1)OC(=O)C(c1ccccc1)C1C=CCC1 (stereo not given)	–	49.7
COC(=O)/C=C/CC[C@@H]1C2CCC(C[C@@H]1c1ccccc1)N2C (stereo not given in full)	20	–
CCC(=O)[C@@H]1C2CCC(C[C@@H]1OC(=O)c1ccccc1)N2C (stereo not given in full)	309	–
CC[C@H]1CC2[C@@H](CC(=O)OC)[C@@H](Cc3ccccc3)CC1N2C (stereo not given in full)	309	–
COc1ccc(C(O[C@H]2C[C@H]3CC[C@@H](C2)N3C)c2ccccc2)cc1 (stereo not given in full)	79.4	–
Clc1ccc(C2NCCNCc3ccccc32)cc1 (stereo not given)	–	54.3
CN1C2CCC1[C@@H](/C=C/CO)[C@@H](c1ccccc1)C2 (stereo not given in full)	16.2	–
CC(C(OC(=O)C1c2ccccc2-c2ccccc21)c1ccccc1)N(C)C (stereo not given)	–	19
COC(=O)CCCC[C@@H]1C2CCC(C[C@@H]1c1ccccc1)N2C (stereo not given in full)	30.2	–
COC(=O)C[C@@H]1C2C[C@H](Cc3ccccc3)C(C[C@@H]1Cc1ccccc1)N2C (stereo not given in full)	3090	–
c1ccc(C(CN2CCCCC2)OCc2cccs2)cc1 (stereo not given)	–	42.1
c1ccc2c(CN3CCOCC3)c[nH]c2c1	–	88.1
COC(=O)[C@@H]1C2CC[C@H](C[C@@H]1c1ccccc1)N2C	87.1	–
CN1C2CCC1[C@@H](CCCO)[C@@H](c1ccccc1)C2 (stereo not given in full)	11	–
O=C1c2ccccc2CC1CN1CCCCC1 (stereo not given)	–	89.9
O=C(OCCN1CCOCC1)C1(c2ccccc2)CCCCC1	5370	–
CCC[C@H]1CC2[C@@H](CC(=O)OC)[C@@H](Cc3ccccc3)CC1N2C (stereo not given in full)	4170	–
COC(=O)C[C@@H]1C2C[C@H](C)C(C[C@@H]1Cc1ccccc1)N2C (stereo not given in full)	214	–

Structure (SMILES)	Ki [1] [nM]	Specific binding [2] [%]
COC(=O)[C@@H]1C2CC[C@H](C[C@@H]1c1ccc(C)cc1)N2C	5.01	–
COc1ccccc1OC(CCN)c1ccccc1 (stereo not given)	562	–
CN1C2CCC1[C@@H](CCC(=O)c1ccccc1)[C@@H](c1ccccc1)C2 (stereo not given in full)	28.2	–
COc1cc(NCCN(CC(C)C)CC(C)C)c2ncccc2c1	–	81.6
CC(=O)[C@@H]1C2CCC(C[C@@H]1OC(=O)c1ccccc1)N2C (stereo not given in full)	191	–
COc1ccc2c(c1)CN(C)CC2c1ccc(Cl)c(Cl)c1 (stereo not given) [DICLOFENSINE]	7.08	–
CCCC[C@H]1CC2[C@@H](CC(=O)OC)[C@@H](Cc3ccccc3)CC1N2C (stereo not given in full)	8510	–
CN1[C@@H]2CC[C@H]1C[C@@H](OC(c1ccccc1)c1cccc(C(F)(F)F)c1)C2 (stereo not given in full)	191	–
CC(C)OC(=O)[C@@H]1C2CC[C@H](C[C@@H]1c1ccc(I)cc1)N2C	3.98	–
CN(C)C/C=C(\c1cccnc1)c1cccc(Br)c1	11200	–
CN1CCC(OC(c2ccccc2)c2ccc(Cl)cc2)C1 (stereo not given)	–	8.43
CN1[C@@H]2CC[C@H]1C[C@@H](OC(c1ccccc1)c1ccccc1N)C2 (stereo not given in full) [AMINOBENZTROPINE]	1860	–
CCCN1CCCC(c2ccc(O)cc2)C1 (stereo not given)	562	–
CN1C2CCC1[C@@H](CCCc1ccccc1)[C@@H](c1ccccc1)C2 (stereo not given in full)	16.2	–
c1ccc2sc(C3(N4CCCCC4)CCCCC3)cc2c1	10	–
C[C@@H]1CN(CCCn2c3ccccc3c3ccccc32)C[C@H](C)N1 [RIMCAZOLE]	105	–
O=C1N2CCNc3ccccc3C(c3ccccc3)N1CC2 (stereo not given)	–	55.8
COC(=O)CC(c1ccccc1)C1CCCCN1 (stereo not given)	186	–
COC(=O)[C@@H]1C2CC[C@H](C[C@@H]1c1ccc(I)cc1)N2C	2.09	–
CCOC(=O)N1CCN(Cc2c[nH]c3ccccc23)CC1	–	88.5
NC12CCC(c3ccccc3)(CC1)CC2	83.2	–
CN1[C@@H]2CC[C@H]1C[C@@H](OC(c1ccccc1)c1ccc(Cl)c(Cl)c1)C2 (stereo not given in full)	21.4	–
